Data published in ChEMBL document CHEMBL1134143, “Studies towards the next generation of antidepressants. Part 1: Indolylcyclohexylamines as potent serotonin reuptake inhibitors” (Bioorg Med Chem Lett, 2001).
pKi: −log10 of the molar value.

Columns and labels:
[1] = biological target: Sodium-dependent serotonin transporter (Rattus norvegicus, UniProt P31652); experiment: In vitro for its binding affinity for serotonin transporter RB5-HT-T in rat cortical membranes; type: cell membranes
In short: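 Serotonin transporter affinity (RB5-HT-T). Compound tested at six concentrations in triplicate. Ki calculated from IC50 by Cheng–Prusoff and given as the mean of 2–3 experiments.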

[2] = biological target: Adrenergic receptor alpha-1 (Rattus norvegicus) (UniProt P15823+P23944+P43140); experiment: In vitro inhibition of [3H]prazosin binding to rat Alpha-1 adrenergic receptors on cortical membranes at 1 uM.; type: cell membranes; conditions: Membrane
[3] = biological target: T1, 5-hydroxytryptamine receptor 1A (Homo sapiens) (UniProt P08908); experiment: Binding affinity for 5-hydroxytryptamine 1A receptor was determined by incubating human 5-hydroxytryptamine 1A receptor transfected CHO cells with [3H]8-OH-DPAT; type: cell-based; parameters: concentration or dose not given beside the values; conditions: concentration not given here
T1 sequence (whole entry): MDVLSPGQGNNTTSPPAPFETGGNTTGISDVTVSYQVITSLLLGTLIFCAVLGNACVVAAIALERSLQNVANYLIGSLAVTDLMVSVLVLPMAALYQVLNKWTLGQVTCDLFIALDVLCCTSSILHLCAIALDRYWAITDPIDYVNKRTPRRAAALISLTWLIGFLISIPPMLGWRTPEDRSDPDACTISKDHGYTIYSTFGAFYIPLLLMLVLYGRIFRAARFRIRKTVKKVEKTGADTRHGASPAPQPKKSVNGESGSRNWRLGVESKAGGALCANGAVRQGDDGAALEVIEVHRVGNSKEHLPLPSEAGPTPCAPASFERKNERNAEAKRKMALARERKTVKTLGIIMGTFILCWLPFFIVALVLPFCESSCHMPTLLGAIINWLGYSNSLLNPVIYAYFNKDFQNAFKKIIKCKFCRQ
In short: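 Displacement of [3H]-8-OH-DPAT binding in CHO cells transfected with human 5-HT1A receptors. Test compound at six concentrations, triplicate wells per experiment. IC50 converted to Ki (Cheng–Prusoff) and reported as the mean of 2–3 independent experiments.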

[4] = biological target: T2, Adrenergic receptor alpha-1 (Rattus norvegicus, UniProt P15823+P23944+P43140); experiment: Binding affinity at Alpha-1 adrenergic receptors on rat cortical membranes by [3H]prazosin displacement.
T2 sequence (P15823 whole entry): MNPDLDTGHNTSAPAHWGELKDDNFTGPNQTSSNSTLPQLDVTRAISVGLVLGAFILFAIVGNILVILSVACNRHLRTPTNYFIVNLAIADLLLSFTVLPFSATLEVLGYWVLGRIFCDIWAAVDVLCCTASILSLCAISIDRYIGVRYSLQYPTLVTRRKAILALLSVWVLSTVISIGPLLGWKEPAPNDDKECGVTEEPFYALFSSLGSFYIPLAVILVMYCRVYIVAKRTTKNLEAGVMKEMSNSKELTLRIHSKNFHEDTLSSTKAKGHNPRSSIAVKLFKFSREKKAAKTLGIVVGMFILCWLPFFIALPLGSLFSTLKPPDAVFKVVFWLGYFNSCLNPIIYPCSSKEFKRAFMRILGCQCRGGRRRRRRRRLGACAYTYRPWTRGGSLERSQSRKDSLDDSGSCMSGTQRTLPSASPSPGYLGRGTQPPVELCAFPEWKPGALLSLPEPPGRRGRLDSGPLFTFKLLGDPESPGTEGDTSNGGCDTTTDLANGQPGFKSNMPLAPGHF
T2 sequence (P23944 whole entry): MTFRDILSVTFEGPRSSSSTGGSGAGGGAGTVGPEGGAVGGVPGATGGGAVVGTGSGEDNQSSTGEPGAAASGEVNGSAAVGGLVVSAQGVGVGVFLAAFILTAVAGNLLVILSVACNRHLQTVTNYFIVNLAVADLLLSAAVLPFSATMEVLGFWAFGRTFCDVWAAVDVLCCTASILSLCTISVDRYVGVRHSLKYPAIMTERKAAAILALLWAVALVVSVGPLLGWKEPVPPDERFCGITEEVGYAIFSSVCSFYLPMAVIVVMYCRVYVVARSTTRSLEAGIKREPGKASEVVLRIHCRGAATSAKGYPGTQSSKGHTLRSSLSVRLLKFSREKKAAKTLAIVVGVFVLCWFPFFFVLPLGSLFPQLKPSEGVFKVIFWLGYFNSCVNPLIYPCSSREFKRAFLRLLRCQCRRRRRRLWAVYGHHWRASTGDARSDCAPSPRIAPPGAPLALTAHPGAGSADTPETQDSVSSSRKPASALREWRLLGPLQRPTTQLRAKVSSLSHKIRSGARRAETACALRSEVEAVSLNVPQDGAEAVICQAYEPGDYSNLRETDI
T2 sequence (P43140 whole entry): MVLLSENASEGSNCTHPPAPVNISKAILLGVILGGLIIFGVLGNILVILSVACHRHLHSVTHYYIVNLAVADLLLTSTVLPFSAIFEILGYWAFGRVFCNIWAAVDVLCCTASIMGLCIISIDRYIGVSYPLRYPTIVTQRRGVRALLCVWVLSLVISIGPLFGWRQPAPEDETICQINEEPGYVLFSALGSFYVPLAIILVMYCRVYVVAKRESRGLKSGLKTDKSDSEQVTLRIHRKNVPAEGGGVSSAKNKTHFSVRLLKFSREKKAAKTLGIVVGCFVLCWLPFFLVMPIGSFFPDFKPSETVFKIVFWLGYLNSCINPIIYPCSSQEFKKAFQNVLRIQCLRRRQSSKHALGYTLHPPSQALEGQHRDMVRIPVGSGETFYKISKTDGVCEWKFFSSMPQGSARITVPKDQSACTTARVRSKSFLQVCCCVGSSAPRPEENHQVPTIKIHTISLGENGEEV
In short: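 Rat cortical membranes incubated with [3H]-prazosin and test compound. Six concentrations per experiment, each run in triplicate; Ki derived from IC50 by the Cheng–Prusoff method and given as the mean of 2–3 experiments.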

Sodium-dependent serotonin transporter, sequence (P31652 whole entry): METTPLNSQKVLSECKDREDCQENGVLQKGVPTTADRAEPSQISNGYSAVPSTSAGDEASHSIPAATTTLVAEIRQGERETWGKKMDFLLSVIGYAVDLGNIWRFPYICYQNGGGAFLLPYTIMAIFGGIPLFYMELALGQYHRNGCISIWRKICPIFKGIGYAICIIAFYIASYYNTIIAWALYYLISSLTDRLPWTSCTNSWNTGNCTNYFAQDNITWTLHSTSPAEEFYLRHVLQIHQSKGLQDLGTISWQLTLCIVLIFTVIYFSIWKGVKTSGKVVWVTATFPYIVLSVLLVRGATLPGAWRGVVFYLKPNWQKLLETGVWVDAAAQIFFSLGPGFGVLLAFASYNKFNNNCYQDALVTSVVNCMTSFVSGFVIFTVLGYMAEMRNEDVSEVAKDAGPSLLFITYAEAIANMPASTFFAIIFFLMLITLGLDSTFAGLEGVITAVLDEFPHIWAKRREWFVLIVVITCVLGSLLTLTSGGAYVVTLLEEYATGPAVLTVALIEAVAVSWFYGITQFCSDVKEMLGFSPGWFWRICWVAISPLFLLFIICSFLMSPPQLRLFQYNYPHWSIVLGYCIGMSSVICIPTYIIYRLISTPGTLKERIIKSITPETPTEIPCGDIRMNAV

pKi [1]	inhibition [2] [%]	inhibition [3] [%]	SMILES	Ki [4] [nM]
8.50	27	87	N#Cc1ccc2[nH]cc(C3=CCC(NCc4ccccc4)CC3)c2c1 (configuration not stated)	
		48	Fc1ccc2[nH]cc(CCCN3CCc4ccccc4C3)c2c1	
8.81	32	41	N#Cc1ccc2[nH]cc(C3=CCC(NCCc4ccccc4)CC3)c2c1 (configuration not stated)	
6.97	64	32	c1ccc(CN[C@H]2CC[C@H](c3c[nH]c4ccccc43)CC2)cc1	
8.70	56	0	N#Cc1ccc2[nH]cc([C@H]3CC[C@H](NCCc4ccccc4)CC3)c2c1	
6.75	10	0	N#Cc1ccc2[nH]cc(C3=CCC(N4CCCCC4)CC3)c2c1 (configuration not stated)	
8.12	17	15	N#Cc1ccc2[nH]cc([C@H]3CC[C@@H](NCc4ccccc4)CC3)c2c1	
6.82	14	0	N#Cc1ccc2[nH]cc([C@H]3CC[C@H](N4CCCCC4)CC3)c2c1	
7.68	9	3	Fc1ccc2[nH]cc([C@H]3CC[C@@H](NCc4ccccc4)CC3)c2c1	
6.07	21	0	c1ccc(CN[C@H]2CC[C@@H](c3c[nH]c4ccccc43)CC2)cc1	
8.12	40	0	N#Cc1ccc2[nH]cc([C@H]3CC[C@@H](NCCc4ccccc4)CC3)c2c1	
7.60	28	37	N#Cc1ccc2[nH]cc([C@H]3CC[C@H](NCc4ccccc4)CC3)c2c1	
7.80	8	11	Fc1ccc2[nH]cc([C@H]3CC[C@H](NCc4ccccc4)CC3)c2c1	
			COc1ccc2c(c1)CCN(CCCc1c[nH]c3ccc(F)cc13)C2	58
7.66	3	0	N#Cc1ccc2[nH]cc([C@H]3CC[C@@H](N4CCCCC4)CC3)c2c1	

SMILES	pKi [1]	inhibition [2] [%]	inhibition [3] [%]	Ki [4] [nM]
COc1ccc2c(c1)CCN([C@H]1CC[C@H](c3c[nH]c4ccc(C#N)cc43)CC1)C2	8.10		74	228
COc1cccc2c1CN([C@H]1CC[C@@H](c3c[nH]c4ccc(C#N)cc43)CC1)CC2	9.00		14	
COc1ccc2c(c1)CN([C@H]1CC[C@@H](c3c[nH]c4ccc(C#N)cc43)CC1)CC2	9.10	11	26	
N#Cc1ccc2[nH]cc([C@H]3CC[C@H](N4CCc5ccccc5C4)CC3)c2c1	8.00		10	88
COc1cccc2c1CN([C@H]1CC[C@H](c3c[nH]c4ccc(C#N)cc43)CC1)CC2	8.12		46	
COc1ccc2c(c1)CCN([C@H]1CC[C@@H](c3c[nH]c4ccc(C#N)cc43)CC1)C2	10.00	11	21	
N#Cc1ccc2[nH]cc([C@H]3CC[C@@H](N4CCc5ccccc5C4)CC3)c2c1	8.91		0	337
COc1ccc2c(c1)CN([C@H]1CC[C@H](c3c[nH]c4ccc(C#N)cc43)CC1)CC2	7.92		48	113
COc1cccc2c1CCN([C@H]1CC[C@H](c3c[nH]c4ccc(C#N)cc43)CC1)C2	7.92		47	
COc1cccc2c1CCN([C@H]1CC[C@@H](c3c[nH]c4ccc(C#N)cc43)CC1)C2	9.21		7	
